Results published in ChEMBL document CHEMBL5107979, “Encoding BRAF inhibitor functions in protein degraders” (RSC Med Chem, 2022).
The source made the active and inactive calls. No cut-off for these calls is given here.

Assays:
[1] = Distribution coefficient, logD of compound at pH 7.4 by chromatographic method; type: physicochemical; conditions: octanol/water
Outline: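 Chromatographic retention-time method at pH 7.4, calibrated against six reference drugs (atenolol, metoprolol, labetalol, diltiazem, triphenylene, permethrin) of known logD7.4 (R² = 0.99); mean analyte retention times converted via calibration line. At least two independent measurements per analyte.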

[2] = test system: SK-MEL-28; experiment: Inhibition of ERK signalling pathway in human SK-MEL-28 cells harboring BRAF V600E mutant/wild type NRAS assessed as reduction in phosphorylated ERK level at 0.1 to 10 uM incubated for 4 hrs by densitometric analysis; type: cell-based; conditions: dose 0.1-10 µM
Outline: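 SK-MEL-28 melanoma in DMEM/10% FCS, plated 100,000 cells/well, grown 48 h, treated 4 h at indicated doses. Lysates (HEPES pH 7.5, 0.4 M KCl, 0.4% Triton X-100, protease/phosphatase inhibitors) immunoblotted on PVDF, imaged by LI-COR; densitometry normalised to loading control, relative to DMSO; mean of five independent repeats for dose-response.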

[3] = target: Serine/threonine-protein kinase B-raf (Homo sapiens, UniProt P15056, V600E); experiment: Inhibition of BRAF V600E mutant (unknown origin) using MEK1 (K97R) as substrate in presence of [gamma-33P]ATP by radiometric assay
[4] = Plasma protein binding in human at 0.5 mg/ml by HPLC analysis; type: ADME, cell-free; conditions: read-out: PPB (converted)
Outline: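 HSA column (50 × 3 mm, 5 μm), 30 °C; samples 0.5 mg/mL in MeCN/DMSO 9:1, 2 μL injected. 50 mM ammonium acetate pH 7.4 to 30% iPrOH gradient over 5.4 min, held to 18 min; 1.0 mL/min, UV 254 nm. Log retention times calibrated to ten reference drugs' logK (R² = 0.94), converted to %PPB.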

[5] = test system: von Hippel-Lindau disease tumor suppressor/Serine/threonine-protein kinase B-raf (Homo sapiens), P15056+P40337 [V600E]; experiment: Protac activity at VHL/BRAF V600E mutant degradation in human SK-MEL-28 cells harboring wild type NRAS assessed as remaining BRAF V600E level at 1 uM incubated for 4 hrs by densitometric analysis; type: cell-based
Outline: (§1)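 SK-MEL-28 melanoma cells (STR-authenticated, mycoplasma-free) in DMEM + 10% FCS, 37°C, 5% CO2; 100,000 cells/well seeded, grown 48 h, then compound-treated as indicated. Lysis in D0.4 buffer (HEPES pH 7.5, 0.4 M KCl, Triton X-100, EDTA) with protease/phosphatase inhibitors. Lysates run on 4-12% Bis-Tris gels and blotted to PVDF. LI-COR imaging; BRAF densitometry normalised to loading control, expressed relative to DMSO.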

[6] = test system: von Hippel-Lindau disease tumor suppressor/Serine/threonine-protein kinase B-raf (Homo sapiens), P15056+P40337 [V600E]; experiment: Protac activity at VHL/BRAF V600E mutant degradation in human SK-MEL-28 cells harboring wild type NRAS assessed as remaining BRAF V600E level at 10 uM incubated for 24 hrs by densitometric analysis; type: cell-based; outline: as §1
[7] = test system: SK-MEL-28; experiment: Anticancer activity against human SK-MEL-28 cells assessed as reduction in cell viability incubated for 120 hrs by CellTiter-Glo luminescent assay; type: functional, cell-based
Outline: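 SK-MEL-28 in DMEM with 10% FCS, 37°C, 5% CO2; seeded 400 cells/well in 384-well plates. T0 CellTiter-Glo reading taken at 24 h on a parallel plate; compounds dispensed acoustically, 5 days incubation, then CellTiter-Glo luminescence. Normalised to DMSO; GI50 by four-parameter log(inhibitor) vs response fit; mean±s.d., n=3.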

[8] = test system: SK-N-AS; experiment: Effect on ERK signalling pathway in human SK-N-AS harboring wild type BRAF/NRAS […] mutant assessed as BRAF level at 0.1 to 10 uM incubated upto 24 hrs by western blot analysis; type: functional, cell-based; conditions: dose 0.1-10 µM
Outline: (§2)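 SK-N-AS neuroblastoma (NRAS mutant), DMEM/10% FCS, plated 100,000 cells/well, grown 48 h, then treated 4 h at indicated doses or 24 h at 10 μM. Lysed in HEPES pH 7.5/KCl/Triton buffer with protease and phosphatase inhibitors; SDS-PAGE, PVDF transfer, LI-COR imaging; densitometry normalised to loading control, relative to DMSO.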

[9] = test system: von Hippel-Lindau disease tumor suppressor/Serine/threonine-protein kinase B-raf (Homo sapiens), P15056+P40337 [V600E]; experiment: Protac activity at VHL/BRAF V600E mutant degradation in human SK-MEL-28 cells harboring wild type NRAS assessed as remaining BRAF V600E level at 0.1 to 10 uM incubated for 4 hrs by densitometric analysis; type: cell-based; conditions: dose 0.1-10 µM; outline: as §1
[10] = test system: SK-N-AS; experiment: Effect on ERK signalling pathway in human SK-N-AS harboring wild type BRAF/NRAS […] mutant assessed as phosphorylated ERK level at 0.1 to 10 uM incubated upto 24 hrs by western blot analysis; type: functional, cell-based; conditions: dose 0.1-10 µM; outline: as §2

Chain of Serine/threonine-protein kinase B-raf (P15056 2-766 V600E limits assumed): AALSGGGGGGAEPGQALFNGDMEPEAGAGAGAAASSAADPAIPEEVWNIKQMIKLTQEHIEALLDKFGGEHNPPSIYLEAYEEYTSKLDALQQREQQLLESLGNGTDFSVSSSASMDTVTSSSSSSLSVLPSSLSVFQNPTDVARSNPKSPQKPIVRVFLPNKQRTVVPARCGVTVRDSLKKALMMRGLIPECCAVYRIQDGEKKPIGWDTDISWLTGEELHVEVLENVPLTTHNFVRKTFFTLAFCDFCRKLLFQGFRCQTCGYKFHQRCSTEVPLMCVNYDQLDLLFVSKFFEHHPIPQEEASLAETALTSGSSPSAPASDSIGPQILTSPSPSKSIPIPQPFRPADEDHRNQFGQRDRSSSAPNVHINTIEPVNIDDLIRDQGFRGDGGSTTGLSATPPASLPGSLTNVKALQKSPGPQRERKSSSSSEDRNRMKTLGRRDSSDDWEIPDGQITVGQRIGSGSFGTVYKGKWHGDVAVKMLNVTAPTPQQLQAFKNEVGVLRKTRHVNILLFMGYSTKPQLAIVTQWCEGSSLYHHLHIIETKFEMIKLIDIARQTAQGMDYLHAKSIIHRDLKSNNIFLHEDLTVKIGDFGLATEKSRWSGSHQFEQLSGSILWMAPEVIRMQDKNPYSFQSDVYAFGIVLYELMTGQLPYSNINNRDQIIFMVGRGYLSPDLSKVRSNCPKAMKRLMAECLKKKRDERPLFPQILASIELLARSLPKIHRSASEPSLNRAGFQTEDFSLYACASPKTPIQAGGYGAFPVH

SMILES	chromatographic logD [1]	inhibition [2]	IC50 [3]	fraction unbound at 0.5 mg/ml [4]	Remaining BRAF V600E level [5]	Activity [6]	Activity [7]	Activity [8]	Activity [9]	Activity [10]
CCCS(=O)(=O)Nc1ccc(F)c(C(=O)c2c[nH]c3ncc(-c4ccc(C(=O)NCCOCCOCC(=O)N[C@H](C(=O)N5C[C@H](O)C[C@H]5C(=O)NCc5ccc(-c6scnc6C)cc5)C(C)(C)C)cc4)cc23)c1F	2.3	Active	8.5 nM	0.05	> 95%	–	–	–	–	–
CCN(C)S(=O)(=O)Nc1ccc(F)c(C(=O)c2c[nH]c3ncc(-c4ccc(N5CCN(CC(=O)N[C@H](C(=O)N6C[C@H](O)C[C@H]6C(=O)NCc6ccc(-c7scnc7C)cc6)C(C)(C)C)CC5)cc4)cc23)c1F	3.2	–	–	0.04	52%	Active	Active	–	–	–
CCCS(=O)(=O)Nc1ccc(F)c(C(=O)c2c[nH]c3ncc(-c4ccc(C(=O)NCCOCCOCCOCCCCC(=O)N[C@H](C(=O)N5C[C@H](O)C[C@H]5C(=O)NCc5ccc(-c6scnc6C)cc5)C(C)(C)C)cc4)cc23)c1F	2.4	Active	0.31 nM	0.05	> 95%	–	–	–	–	–
CCCS(=O)(=O)Nc1ccc(F)c(C(=O)c2c[nH]c3ncc(-c4ccc(C(=O)NCCOCCOCCOCCOc5cc(-c6scnc6C)ccc5CNC(=O)[C@@H]5C[C@@H](O)CN5C(=O)[C@H](C(C)C)N5Cc6ccccc6C5=O)cc4)cc23)c1F	2.5	Active	3.4 nM	0.04	73%	–	–	–	–	–
CCCS(=O)(=O)Nc1ccc(F)c(C(=O)c2c[nH]c3ncc(-c4ccc(N5CCN(CC(=O)N[C@H](C(=O)N6C[C@H](O)C[C@H]6C(=O)NCc6ccc(-c7scnc7C)cc6)C(C)(C)C)CC5)cc4)cc23)c1F	2.9	–	–	0.04	46%	–	–	Active	Active	Active
CCN(C)S(=O)(=O)Nc1ccc(F)c(C(=O)c2c[nH]c3ncc(-c4cnc(N5CCN(CC(=O)N[C@H](C(=O)N6C[C@H](O)C[C@H]6C(=O)N[C@@H](C)c6ccc(-c7scnc7C)cc6)C(C)(C)C)CC5)nc4)cc23)c1F	3.2	–	–	0.04	> 95%	–	–	–	–	–
CCCS(=O)(=O)Nc1ccc(F)c(C(=O)c2c[nH]c3ncc(-c4ccc(C(=O)NCCCCCCOCCCCCOCCCCC(=O)N[C@H](C(=O)N5C[C@H](O)C[C@H]5C(=O)NCc5ccc(-c6scnc6C)cc5)C(C)(C)C)cc4)cc23)c1F	3.7	Active	48 nM	0.04	> 95%	–	–	–	–	–
CCCS(=O)(=O)Nc1ccc(F)c(C(=O)c2c[nH]c3ncc(-c4ccc(CNC(=O)CCCCOCCCCOCCCCOc5cc(-c6scnc6C)ccc5CNC(=O)[C@@H]5C[C@@H](O)CN5C(=O)[C@H](C(C)C)N5Cc6ccccc6C5=O)cc4)cc23)c1F	3.6	Active	10 nM	0.04	77%	–	–	–	–	–
CCCS(=O)(=O)Nc1ccc(F)c(C(=O)c2c[nH]c3ncc(-c4ccc(CNC(=O)CCCCOCCOCCOCCOc5cc(-c6scnc6C)ccc5CNC(=O)[C@@H]5C[C@@H](O)CN5C(=O)[C@H](C(C)C)N5Cc6ccccc6C5=O)cc4)cc23)c1F	2.7	Active	3.8 nM	0.04	77%	–	–	–	–	–
O=C1Nc2ccc(I)cc2C1=Cc1cc(Br)c(O)c(Br)c1 [GW305074X]	2.3	–	–	–	–	–	–	–	–	–
